The target of test [1] is T1, Glutamate receptor ionotropic, NMDA 2B (Rattus norvegicus, UniProt Q00960). Description: Antagonist activity at NR2B NMDA receptor in Wistar rat neocortical cells assessed as inhibition of NMDA-evoked elevation of intracellular calcium concentration. The class given is functional, cell-based. The essentials: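 Rat primary neocortical cultures (trypsinised cortex, poly-D-lysine coated wells, glial proliferation stopped with […], serum-free N2 medium) used after 3-10 days in vitro. Compound added (<0.1% DMSO), 5 min baseline, then 40 µM NMDA and 5 min fluorescence recording.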
T1 sequence (Q00960 whole entry): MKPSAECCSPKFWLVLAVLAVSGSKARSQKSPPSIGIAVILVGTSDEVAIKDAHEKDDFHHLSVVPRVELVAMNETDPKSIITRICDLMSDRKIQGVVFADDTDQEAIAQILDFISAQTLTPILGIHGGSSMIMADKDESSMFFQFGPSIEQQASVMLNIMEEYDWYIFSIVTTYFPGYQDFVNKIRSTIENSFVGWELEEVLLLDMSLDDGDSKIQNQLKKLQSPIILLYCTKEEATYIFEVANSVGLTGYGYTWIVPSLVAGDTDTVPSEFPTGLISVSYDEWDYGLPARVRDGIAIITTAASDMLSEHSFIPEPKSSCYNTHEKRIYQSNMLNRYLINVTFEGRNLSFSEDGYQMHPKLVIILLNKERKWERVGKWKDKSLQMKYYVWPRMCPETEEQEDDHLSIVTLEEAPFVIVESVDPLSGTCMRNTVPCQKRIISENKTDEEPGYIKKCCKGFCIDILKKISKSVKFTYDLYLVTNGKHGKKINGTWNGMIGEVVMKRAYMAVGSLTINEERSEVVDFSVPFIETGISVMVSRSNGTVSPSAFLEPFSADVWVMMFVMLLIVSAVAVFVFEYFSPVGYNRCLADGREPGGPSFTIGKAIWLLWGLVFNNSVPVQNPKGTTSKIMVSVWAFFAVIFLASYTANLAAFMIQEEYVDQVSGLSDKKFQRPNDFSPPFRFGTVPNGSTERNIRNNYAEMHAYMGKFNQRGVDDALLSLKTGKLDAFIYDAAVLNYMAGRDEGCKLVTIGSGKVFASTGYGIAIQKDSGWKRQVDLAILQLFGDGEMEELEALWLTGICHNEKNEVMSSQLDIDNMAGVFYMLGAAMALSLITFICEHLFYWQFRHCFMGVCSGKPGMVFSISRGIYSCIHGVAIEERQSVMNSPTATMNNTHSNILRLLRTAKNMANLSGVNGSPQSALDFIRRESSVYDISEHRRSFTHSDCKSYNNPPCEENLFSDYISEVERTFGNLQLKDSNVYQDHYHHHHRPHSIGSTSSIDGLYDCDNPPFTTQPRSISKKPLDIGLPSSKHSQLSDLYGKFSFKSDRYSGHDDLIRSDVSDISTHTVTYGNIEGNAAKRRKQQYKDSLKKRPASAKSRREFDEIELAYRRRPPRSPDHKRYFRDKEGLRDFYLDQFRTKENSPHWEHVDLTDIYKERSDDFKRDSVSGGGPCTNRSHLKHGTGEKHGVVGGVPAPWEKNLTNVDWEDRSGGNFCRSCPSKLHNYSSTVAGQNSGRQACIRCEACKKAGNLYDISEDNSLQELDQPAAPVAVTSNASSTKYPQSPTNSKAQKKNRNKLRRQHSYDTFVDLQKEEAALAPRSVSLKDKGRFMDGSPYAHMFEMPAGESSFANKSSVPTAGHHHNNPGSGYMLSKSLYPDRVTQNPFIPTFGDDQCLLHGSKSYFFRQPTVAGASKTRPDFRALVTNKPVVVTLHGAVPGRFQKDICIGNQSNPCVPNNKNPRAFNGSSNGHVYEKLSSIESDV
On the technique in general: Calcium flux is commonly read through the fluorescence of an indicator in the cells.

Test [2] addresses T1, Glutamate receptor ionotropic, NMDA 2B. Description: Displacement of [3H]Ro 25,6981 from NR2B NMDA receptor in rat forebrain. The essentials: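 Rat forebrain membranes were washed and suspended in 5 mM TRIS-HCl, pH 7.4, at 1 mg protein/mL. They were incubated 2 h at room temperature with 4 nM [3H]Ro-25,6981 and at least seven compound concentrations. Nonspecific binding was defined with 10 µM Ro-25,6981. Bound and free ligand were separated by GF/B filtration, and filters were counted by liquid scintillation. Results were expressed as % inhibition of specific binding.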
On the technique in general: Displacement assays read how much labelled ligand stays bound in the presence of the test substance.

In test [3] the test system is Mus musculus. Description: Inhibition of formalin induced nociception in ip dosed NMRI mouse by measuring pain-related licking behavior in late phase. The class given is functional. The essentials: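 Mouse formalin test: 20 µL 1% formalin in 0.9% saline injected s.c. into the dorsal right hindpaw. Compound given i.p. Pain-related licking scored at the peak of the second (persistent, 10-60 min) phase. ED50 reported.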

Test [4] relates to Mus musculus. Description: Inhibition of formalin induced nociception in orally dosed NMRI mouse by measuring pain-related licking behavior in late phase. The class given is functional. To be noted: po. The essentials:
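Mice fasted 14-16 h with free 20% glucose. Compound or vehicle (5% Tween 80) given orally 15 min before s.c. injection of 20 µL 1% formalin in 0.9% saline into the dorsal right hindpaw. Licking measured at the peak of the second phase (10-60 min). ED50 reported.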

Consider 50 compounds from ChEMBL document CHEMBL1142862, “Selective NR1/2B N-methyl-D-aspartate receptor antagonists among indole-2-carboxamides and benzimidazole-2-carboxamides” (J Med Chem, 2007).

pIC50: −log10 of the molar value.

One may read the pIC50 as the IC50 on a negative log10 scale, so that one unit is a factor of ten. `O=C(c1cc2cccc(O)c2[nH]1)N1CCC(Cc2ccccc2)CC1`: the figures for the pIC50 in test [1] and in test [2] were 6.78 and 6.42, respectively.

For the compound `O=C(c1cc2cc(O)cc(O)c2[nH]1)N1CCC(Cc2ccccc2)CC1`, the pIC50 is 7.51 in test [1] and 6.97 in test [2].

Consider `O=C(c1cc2c(O)cccc2[nH]1)N1CCC(Cc2ccccc2)CC1`, for which the pIC50 in test [1] was 7.80; in test [2] it was 7.74.

For the compound `O=C(c1cc2cc(O)ccc2[nH]1)N1CCC(Cc2ccccc2)CC1`, the pIC50 is 7.60 in test [1] and 7.51 in test [2].

`O=C(c1cc2c(O)cc(O)cc2[nH]1)N1CCC(Cc2ccccc2)CC1`: the figures for the negative-log IC50 (pIC50) in test [1] and in test [2] were 8.19 and 8.22, respectively.

Regarding `COc1ccc(CC2CCCCN2C(=O)c2cc3ccc(O)cc3[nH]2)cc1` (configuration not stated), the pIC50 in test [1] was less than 5.10.

`O=C(c1nc2cc3[nH]c(=O)oc3cc2[nH]1)N1CCC(Cc2ccccc2)CC1`: in test [1], the pIC50 was 6.71.

With `Cc1ccc(OC2CCN(C(=O)c3nc4cc(O)ccc4[nH]3)CC2)cc1`, the figures for the pIC50 in test [1] and in test [2] were 8.96 and 8.52, respectively.

For `O=C(c1cc2c(ccc3[nH]ncc32)[nH]1)N1CCC(Cc2ccccc2)CC1`, the pIC50 in test [1] is 7.70; in test [2], 8.30.

In the case of `N=C(c1cc2ccc(O)cc2[nH]1)N1CCC(Cc2ccccc2)CC1`, the pIC50 in test [1] was 8.07; in test [2], 8.00.

Consider `CS(=O)(=O)Nc1cccc2[nH]c(C(=O)N3CCC(Cc4ccccc4)CC3)cc12`, for which the pIC50 in test [2] was 6.67.

As to `O=C(c1nc2cc(O)ccc2[nH]1)N1CCC(Oc2ccc(F)cc2)CC1`, the results for the pIC50 in test [1] and in test [2] were 8.54 and 8.22, respectively.

For the compound `Oc1ccc2cc(CN3CCC(Cc4ccccc4)CC3)[nH]c2c1`, the pIC50 in test [1] is 5.94.

Consider `O=S(=O)(c1cc2ccc(O)cc2[nH]1)N1CCC(Cc2ccccc2)CC1`, for which the pIC50 in test [1] is less than 5.10.

Take `O=C(c1cc2ccc(O)cc2o1)N1CCC(Cc2ccccc2)CC1`: the pIC50 in test [2] is less than 5.00.

In the case of `Nc1ccc2cc(C(=O)N3CCC(Cc4ccccc4)CC3)[nH]c2c1`, the pIC50 in test [1] is 6.20.

As to `O=C(c1ccccc1)C1CCN(C(=O)c2cc3ccc(O)cc3[nH]2)CC1`, the negative-log IC50 (pIC50) in test [1] was 6.13.

As to `O=C(c1cc2ccc(O)cc2[nH]1)N1CCC(C(O)c2ccccc2)CC1` (configuration not stated), the values for the pIC50 in test [1] and in test [2] were 6.95 and 7.22, respectively.

Turning to `CS(=O)(=O)Nc1ccc2cc(C(=O)N3CCC(Cc4ccccc4)CC3)[nH]c2c1`, the pIC50 in test [1] is 7.52; in test [2], 8.05.

As for `CS(=O)(=O)Nc1ccc2[nH]c(C(=O)N3CCC(Cc4ccccc4)CC3)cc2c1`, the pIC50 is 6.20 in test [1] and 5.81 in test [2].

`COc1ccccc1CC1CCN(C(=O)c2cc3ccc(O)cc3[nH]2)CC1`: the pIC50 in test [1] was 6.60.

As for `O=C(c1cc2cc(O)ccc2o1)N1CCC(Cc2ccccc2)CC1`, the figures for the pIC50 in test [1] and in test [2] were 5.72 and less than 5.00, respectively.

`Cc1cccc(CC2CCN(C(=O)c3nc4cc(O)ccc4[nH]3)CC2)c1`: the pIC50 in test [1] is 8.62; in test [2], 8.30.

Turning to `COc1cccc(CC2CCN(C(=O)c3nc4cc(O)ccc4[nH]3)CC2)c1`, the pIC50 in test [1] is 8.60; in test [2], 8.52.

Regarding `O=C(c1cc2ccc(O)cc2[nH]1)N1CCC(Cc2cccc(F)c2)CC1`, the pIC50 was 7.42 in test [1] and 7.51 in test [2].

For orientation: ED50 means the dose at which the effect has come halfway, by size or by number of responders. Low values mean greater potency, high ones weaker potency. For `C[C@@H](CN1CCC(Cc2ccccc2)CC1)[C@@H](O)c1ccc(O)cc1`, the pIC50 in test [1] is 6.80. In addition, the ED50 in test [3] stood at 5.1 mg/kg.

The compound `O=C(c1cc2ccc(O)cc2[nH]1)N1CCC(Cc2ccccc2)CC1` showed an ED50 in test [4] of 1.7 mg/kg.

For the compound `O=C(c1cc2ccc(O)cc2[nH]1)N1CCC(c2ccccc2)CC1`, the pIC50 in test [1] was less than 5.10.

Turning to `O=C(c1cc2ccc(O)cc2[nH]1)N1CCC(CCc2ccccc2)CC1`, the pIC50 in test [1] is 6.06; in test [2] it was 6.44.

As for `Cn1c(C(=O)N2CCC(Cc3ccccc3)CC2)cc2ccc(O)cc21`, in test [1], the negative-log IC50 (pIC50) is 5.24.

For the compound `O=C(c1cc2c(NCc3ccccc3)cccc2[nH]1)N1CCC(Cc2ccccc2)CC1`, the pIC50 is 7.33 in test [1] and 6.72 in test [2].

On to `O=C(c1cc2ccc(O)cc2[nH]1)N1CCC(Cc2ccc(F)cc2)CC1`, for which the pIC50 in test [1] is 7.05; in test [2], 7.92.

For `Nc1cccc2[nH]c(C(=O)N3CCC(Cc4ccccc4)CC3)cc12`, the pIC50 in test [1] is 8.37; in test [2] it was 7.92.

In turn, `O=C(c1cc2cc3[nH]c(=O)oc3cc2[nH]1)N1CCC(Cc2ccccc2)CC1` had a pIC50 in test [2] of 7.64.

As to `Nc1ccc2[nH]c(C(=O)N3CCC(Cc4ccccc4)CC3)nc2c1`, the pIC50 in test [1] was 7.40; in test [2], 6.84.

On to `O=C(c1cc2cc(O)ccc2s1)N1CCC(Cc2ccccc2)CC1`, for which the negative-log IC50 (pIC50) in test [1] was 5.25; in test [2], less than 5.00.

As to `Cc1ccc(CC2CCN(C(=O)c3cc4ccc(O)cc4[nH]3)CC2)cc1`, the pIC50 was 6.68 in test [1] and 7.55 in test [2].

For the compound `COc1ccc(CC2CCN(C(=O)c3cc4ccc(O)cc4[nH]3)CC2)cc1`, the pIC50 is 7.10 in test [1] and 7.77 in test [2].

For the compound `O=C(c1cc2c(ccc3[nH]cnc32)[nH]1)N1CCC(Cc2ccccc2)CC1`, the figures for the pIC50 in test [1] and in test [2] were 7.30 and 8.22, respectively.

In the case of `O=C(c1nc2cc(O)ccc2[nH]1)N1CCC(Oc2ccc(Cl)cc2)CC1`, the values for the pIC50 in test [1] and in test [2] were 8.77 and 7.85, respectively.

Regarding `O=C(c1nc2c(O)ccc(O)c2[nH]1)N1CCC(Cc2ccccc2)CC1`, the values for the pIC50 in test [1] and in test [2] were 8.52 and 8.00, respectively.

Regarding `Nc1ccc2[nH]c(C(=O)N3CCC(Cc4ccccc4)CC3)cc2c1`, the pIC50 in test [1] was 6.22.

`O=C(c1cc2c(ccc3cn[nH]c32)[nH]1)N1CCC(Cc2ccccc2)CC1`: the figures for the pIC50 in test [1] and in test [2] were 7.24 and 7.19, respectively.

For `O=C(c1nc2ccc(O)cc2s1)N1CCC(Cc2ccccc2)CC1`, the pIC50 in test [1] was 5.59.

Consider `O=C(c1cc2ccc(O)cc2[nH]1)N1CCC(OCc2ccccc2)CC1`, for which the negative-log IC50 (pIC50) in test [1] was 7.80; in test [2] it was 7.33.

Regarding `CS(=O)(=O)Nc1ccc2[nH]c(C(=O)N3CCC(Cc4ccccc4)CC3)nc2c1`, the pIC50 was 8.89 in test [1] and 8.52 in test [2].

With `O=C(c1cc2ccc(O)cc2[nH]1)N1CCC(Oc2ccccc2)CC1`, the pIC50 is 6.97 in test [1] and 7.05 in test [2].

For `CS(=O)(=O)Nc1ccc2nc(CN3CCC(Cc4ccccc4)CC3)[nH]c2c1`, in test [1], the pIC50 is 8.07.

In the case of `O=c1[nH]c2ccc([S+]([O-])CCN3CCC(Cc4ccc(F)cc4)CC3)cc2o1` (configuration not stated) [BESONPRODIL], the ED50 in test [4] came to 2.4 mg/kg.

With `C[C@@H]([C@@H](O)c1ccc(O)cc1)N1CCC(O)(c2ccccc2)CC1` [TRAXOPRODIL], the ED50 in test [4] is greater than 20 mg/kg.
